Results reported in ChEMBL document CHEMBL1641563, “Synthesis and antihyperglycemic activity of phenolic C-glycosides” (2011).

Assays:
Type in all cases: functional
Rattus norvegicus [1] = test: Antihyperglycemic activity against streptozotocin-induced Sprague-Dawley albino rat diabetic model assessed as area under the 0 to 24 hrs blood glucose response curve (0-24 hrs AUC) at 25 mg/kg, po after 48 hrs by glucometer
Summary of the method: (§1)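 Male Sprague–Dawley rats, fasted overnight, received STZ 60 mg/kg ip in 0.1 M citrate pH 4.5. Rats with glucose 140–270 mg/dl at 48 h were used, n = 5 per group. Compound was given at 25 mg/kg orally in 1.0% gum acacia, with vehicle controls, and a sucrose load of 2.5 g/kg followed 30 min later. Glucose was read by glucometer at 1–6 h and 24 h. Percent activity came from AUC versus control, with Dunnett's test.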

Rattus norvegicus [2] = test: Antihyperglycemic activity against streptozotocin-induced Sprague-Dawley albino rat diabetic model assessed as area under the 0 to 5 hrs blood glucose response curve (0-5 hrs AUC) at 25 mg/kg, po after 48 hrs by glucometer; summary of the method: as §1
L6 = test: Antihyperglycemic activity against rat L6 cells assessed as increase in glucose uptake by liquid scintillation counting; design: concentration or dose not given beside the values
Summary of the method: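 L6 myoblasts were grown in DMEM with 10% FBS, then differentiated into myotubes for 7–8 days in 2% FBS. Myotubes were treated with compound at 10 or 50 µM for 18 h and washed in Krebs–Ringer HEPES. Uptake of 2-deoxy-[3H]-D-glucose (3 µCi, plus 20 µM unlabelled) was measured over 15 min. Non-specific uptake was taken with 10 µM cytochalasin B. Counts (cpm/well) were compared with controls.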

Rattus norvegicus [3] = test: Antihyperglycemic activity against streptozotocin-induced Sprague-Dawley albino rat diabetic model assessed as reduction in blood glucose at 25 mg/kg, po after 24 hrs; design: scale not given: the % may be the effect or the level left; summary of the method: as §1

OC[C@H]1O[C@@H](c2c(O)cccc2O)[C@H](O)[C@@H](O)[C@@H]1O
Activity (Rattus norvegicus [1]): 22.3% | Activity (Rattus norvegicus [2]): 12.7%

O=C1c2c(cc(O)c([C@@H]3O[C@H](CO)[C@@H](O)[C@H](O)[C@H]3O)c2O)OC(c2ccc(O)c(O)c2)C1O (stereo not given in full)
Activity (Rattus norvegicus [1]): 12.8% | Activity (L6): 10.2% | Activity (Rattus norvegicus [2]): 17.6%

O=c1c(O)c(-c2ccc(O)c(O)c2)oc2cc(O)c([C@@H]3O[C@H](CO)[C@@H](O)[C@H](O)[C@H]3O)c(O)c12
Activity (Rattus norvegicus [1]): 8.56% | Activity (Rattus norvegicus [2]): 15.6%

O=C(CCc1ccccc1)c1c(O)cc(O)c([C@@H]2O[C@H](CO)[C@@H](O)[C@H](O)[C@H]2O)c1O
Activity (Rattus norvegicus [1]): 26.5% | Activity (Rattus norvegicus [3]): 26.5% | Activity (L6): 11.6% | Activity (Rattus norvegicus [2]): 22.3%

O=C1CC(c2ccc(O)cc2)Oc2cc(O)c([C@@H]3O[C@H](CO)[C@@H](O)[C@H](O)[C@H]3O)c(O)c21 (stereo not given in full)
Activity (Rattus norvegicus [1]): 15.1% | Activity (L6): 12.2% | Activity (Rattus norvegicus [2]): 8.41%

COC(=O)c1c(O)c([C@@H]2O[C@H](CO)[C@@H](O)[C@H](O)[C@H]2O)c(O)c([C@@H]2O[C@H](CO)[C@@H](O)[C@H](O)[C@H]2O)c1O
Activity (Rattus norvegicus [1]): 7.78% | Activity (L6): 10.8% | Activity (Rattus norvegicus [2]): 11.5%

COC(=O)c1c(O)cc(O)c([C@@H]2O[C@H](CO)[C@@H](O)[C@H](O)[C@H]2O)c1O
Activity (Rattus norvegicus [1]): 2.9% | Activity (Rattus norvegicus [2]): 7.27%

O=c1c(O)c(-c2ccc(O)cc2)oc2cc(O)c([C@@H]3O[C@H](CO)[C@@H](O)[C@H](O)[C@H]3O)c(O)c12
Activity (Rattus norvegicus [1]): 23.5% | Activity (L6): 12.2% | Activity (Rattus norvegicus [2]): 16.7%

OC[C@H]1O[C@@H](c2c(O)ccc3cc(Cc4ccc(O)cc4)oc23)[C@H](O)[C@@H](O)[C@@H]1O
Activity (Rattus norvegicus [1]): 11.2% | Activity (Rattus norvegicus [2]): 9.78%

O=C1c2ccc(O)c([C@@H]3O[C@H](CO)[C@@H](O)[C@H](O)[C@H]3O)c2OC1(O)Cc1ccc(O)cc1 (stereo not given in full)
Activity (Rattus norvegicus [1]): 7.9% | Activity (Rattus norvegicus [2]): 1.99%

O=C1Oc2c(ccc(O)c2[C@@H]2O[C@H](CO)[C@@H](O)[C@H](O)[C@H]2O)/C1=C\c1ccc(O)cc1
Activity (Rattus norvegicus [1]): 29% | Activity (L6): 16% | Activity (Rattus norvegicus [2]): 17.2%

O=C1c2c(cc(O)c([C@@H]3O[C@H](CO)[C@@H](O)[C@H](O)[C@H]3O)c2O)OC(c2ccc(O)cc2)C1O (stereo not given in full)
Activity (Rattus norvegicus [1]): 23.8% | Activity (Rattus norvegicus [3]): 23.8% | Activity (Rattus norvegicus [2]): 23.8%

O=c1cc(-c2ccc(O)c(O)c2)oc2c([C@@H]3O[C@H](CO)[C@@H](O)[C@H](O)[C@H]3O)c(O)ccc12
Activity (Rattus norvegicus [1]): 16.1% | Activity (Rattus norvegicus [2]): 14.3%

CN(C)C(=N)NC(=N)N [METFORMIN]
Activity (Rattus norvegicus [1]): 24.1% | Activity (L6): 19.4% | Activity (Rattus norvegicus [2]): 27.2%

CC(=O)c1c(O)cc(O)c([C@@H]2O[C@H](CO)[C@@H](O)[C@H](O)[C@H]2O)c1O
Activity (Rattus norvegicus [1]): 20.9% | Activity (L6): 15.3% | Activity (Rattus norvegicus [2]): 18%

COc1cc(OC)c([C@@H]2O[C@H](CO)[C@@H](O)[C@H](O)[C@H]2O)c(OC)c1C(=O)/C=C/c1ccc(C(C)C)cc1
Activity (Rattus norvegicus [1]): 33.6% | Activity (Rattus norvegicus [3]): 33.6% | Activity (Rattus norvegicus [2]): 34.9%

O=C(CC(O)c1ccc(O)c(O)c1)c1ccc(O)c([C@@H]2O[C@H](CO)[C@@H](O)[C@H](O)[C@H]2O)c1O (stereo not given in full)
Activity (Rattus norvegicus [1]): 19.5% | Activity (Rattus norvegicus [2]): 20%
